Measured values from ChEMBL document CHEMBL1153864, “Phase transfer catalyzed synthesis of bis-quinolines: antileishmanial activity in experimental visceral leishmaniasis and in vitro antibacterial evaluation” (Eur J Med Chem, 2009).
≈ marks a conversion by molar mass, not a printed value. Calls of active or inactive are those of the source. The calls are words filed in the database; no cut-off is given here.

Tests used:
[1] = test system: Macrophage; test: Induction of nitric oxide production in Leishmania donovani MHOM/IN/1983/AG83 infected golden Syrian hamster peritoneal macrophages; format: functional, cell-based; conditions: Mesocricetus auratus
[2] = test system: Staphylococcus aureus; test: Antibacterial activity against Staphylococcus aureus ML6 ug/ml after 24 hrs by agar dilution method; format: functional; conditions: ML6, 24 h
In short: (§1)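 Agar dilution MIC. Compound dissolved in sterile 0.2% DMSO, diluted in distilled water and mixed into molten nutrient agar (pH 7.2–7.4) at 5, 10, 25, 50; plate with 0.2% DMSO as control. Gram-positives grown 18 h in nutrient broth, Gram-negatives in peptone water. Stationary-phase suspension set to 0.5 McFarland, diluted 1:100, spot-inoculated at about 10^5 CFU per loopful. Plates held 24 h at 37 °C (up to 72 h if needed). MIC is the lowest level with no growth.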

[3] = test system: Mus musculus; test: Toxicity in BALB/c mouse assessed as effect on serum glutamate pyruvate transaminase levels at 5.5 mg/kg, ip administered two times per week for 4 weeks; format: organism-based; set-up: dose 5.5 mg/kg, route intraperitoneal; conditions: in vivo, 672 h
In short: (§2)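 Normal BALB/c mice were dosed ip twice per week for 4 weeks. Blood was collected one month after treatment, and serum SGPT and SGOT (IU/l) and blood urea (mg/dl) were measured with commercial kits and compared with untreated normal mice.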

[4] = test system: Leishmania donovani; test: Antileishmanial activity against Leishmania donovani MHOM/IN/1983/AG83 promastigotes assessed as induction of chromatin condensation at 2 ug/ml after 2 hrs by transmission electron microscopy; format: functional, organism-based
[5] = test system: Staphylococcus aureus; test: Antibacterial activity against Staphylococcus aureus ML6 at 10 ug/ml after 24 hrs by agar dilution method; format: functional; conditions: ML6, 24 h; in short: as §1
[6] = test system: Proteus mirabilis; test: Antibacterial activity against Proteus mirabilis 175 at 10 ug/ml after 24 hrs by agar dilution method; format: functional, organism-based; in short: as §1
[7] = test system: Vibrio cholerae; test: Antibacterial activity against Vibrio cholerae 569B after 24 hrs by agar dilution method; format: functional
[8] = test system: Bacillus licheniformis; test: Antibacterial activity against […] Bacillus licheniformis NCTC 10341 at 50 ug/ml after 24 hrs by agar dilution method; format: functional; conditions: NCTC 10341, 24 h; in short: as §1
[9] = test system: Staphylococcus aureus; test: Antibacterial activity against Staphylococcus aureus ML145 at 5 ug/ml after 24 hrs by agar dilution method; format: functional; conditions: ML145, 24 h; in short: as §1
[10] = test system: Leishmania donovani; test: Antileishmanial activity against Leishmania donovani MHOM/IN/1983/AG83 promastigotes infected BALB/c mouse assessed as reduction in liver parasite burden at 12.5 mg/kg, ip administered two times per week for 4 weeks relative to control; format: functional; set-up: scale not given: the % may be the effect or the level left; conditions: route intraperitoneal
In short: (§3)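 BALB/c mice (4-6 weeks) were infected iv with 2 × 10^7 freshly transformed promastigotes. One month later, groups were dosed ip in 0.2% Tween 80 in PBS (0.02 M), twice weekly for one month (8 doses); controls got vehicle only. Mice were killed one month post-treatment and spleen and liver were weighed. Parasite load came from Giemsa impression smears as organ weight (mg) × amastigotes per cell nucleus × 2 × 10^5. Values are mean ± S.E. of 5 mice; unpaired t-test.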

[11] = test system: Vibrio cholerae; test: Antibacterial activity against Vibrio cholerae 569B at 10 ug/ml after 24 hrs by agar dilution method; format: functional, organism-based
[12] = test system: Vibrio cholerae; test: Antibacterial activity against Vibrio cholerae 569B at 50 ug/ml after 24 hrs by agar dilution method; format: functional
[13] = test system: Mus musculus; test: Toxicity in BALB/c mouse assessed as effect on serum glutamate oxaloacetate transaminase levels at 12.5 mg/kg, ip administered two times per week for 4 weeks; format: organism-based; set-up: dose 12.5 mg/kg, route intraperitoneal; conditions: in vivo, 672 h; in short: as §2
[14] = test system: Escherichia coli; test: Antibacterial activity against Escherichia coli K-12 Row at 10 ug/ml after 24 hrs by agar dilution method; format: functional, organism-based; in short: as §1
[15] = test system: Escherichia coli; test: Antibacterial activity against Escherichia coli K-12 Row at 25 ug/ml after 24 hrs by agar dilution method; format: functional, organism-based; in short: as §1
[16] = test system: Salmonella typhimurium; test: Antibacterial activity against Salmonella Typhimurium NCTC 74 at 50 ug/ml after 24 hrs by agar dilution method; format: functional, Salmonella enterica subsp. enterica serovar Typhimurium; conditions: Salmonella enterica, NCTC 74, 24 h; in short: as §1
[17] = test system: Leishmania donovani; test: Antileishmanial activity against Leishmania donovani MHOM/IN/1983/AG83 promastigotes infected BALB/c mouse assessed as reduction in spleen parasite burden at 5.5 mg/kg, ip administered two times per week for 4 weeks relative to control; format: functional; set-up: scale not given: the % may be the effect or the level left; conditions: route intraperitoneal; in short: as §3
[18] = Down regulation of TNFalpha release Leishmania donovani MHOM/IN/1983/AG83 infected interferon gamma-stimulated golden Syrian hamster peritoneal macrophages; format: functional, cell-based; conditions: Mesocricetus auratus; Macrophage
[19] = test system: Vibrio cholerae; test: Antibacterial activity against Vibrio cholerae 582 at 50 ug/ml after 24 hrs by agar dilution method; format: functional; conditions: Vibrio cholerae, 582, 24 h
[20] = test system: Leishmania donovani; test: Antileishmanial activity against Leishmania donovani MHOM/IN/1983/AG83 promastigotes assessed as induction of kinetoplast enlargement at 2 ug/ml after 2 hrs by transmission electron microscopy; format: functional, organism-based
In short: (§4)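 Log-phase promastigotes, grown at 22 °C in M199 with 10% FBS, were exposed for 2 h to the compound; controls received 0.1% DMSO alone. Cells were then sectioned, stained on copper grids with uranyl acetate and lead acetate for 10-15 min each, and examined by TEM for ultrastructural changes.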

[21] = test system: Proteus mirabilis; test: Antibacterial activity against Proteus mirabilis 175 after 24 hrs by agar dilution method; format: functional; conditions: Proteus mirabilis, 175, 24 h; in short: as §1
[22] = test system: Leishmania donovani; test: Antileishmanial activity against Leishmania donovani MHOM/IN/1983/AG83 promastigotes infected BALB/c mouse assessed as spleen weight at 5.5 mg/kg, ip administered two times per week for 4 weeks; format: functional; conditions: route intraperitoneal; in short: as §3
[23] = test system: Escherichia coli; test: Antibacterial activity against Escherichia coli K-12 Row after 24 hrs by agar dilution method; format: functional; in short: as §1
[24] = test system: Leishmania donovani; test: Antileishmanial activity against Leishmania donovani MHOM/IN/1983/AG83 promastigotes assessed as induction of kinetoplast enlargement at 11.5 ug/ml after 2 hrs by transmission electron microscopy; format: functional, organism-based
[25] = test system: Leishmania donovani; test: Antileishmanial activity against Leishmania donovani MHOM/IN/1983/AG83 promastigotes assessed as induction of membrane blebbing at 2 ug/ml after 2 hrs by transmission electron microscopy; format: functional, organism-based; in short: as §4
[26] = test system: Escherichia coli; test: Antibacterial activity against Escherichia coli K-12 Row at 5 ug/ml after 24 hrs by agar dilution method; format: functional, organism-based; in short: as §1
[27] = test system: Vibrio cholerae; test: Antibacterial activity against Vibrio cholerae 569B at 25 ug/ml after 24 hrs by agar dilution method; format: functional
[28] = test system: Leishmania donovani; test: Antileishmanial activity against Leishmania donovani MHOM/IN/1983/AG83 promastigotes infected BALB/c mouse assessed as reduction in spleen parasite burden at 12.5 mg/kg, ip administered two times per week for 4 weeks relative to control; format: functional; set-up: scale not given: the % may be the effect or the level left; conditions: route intraperitoneal; in short: as §3
[29] = test system: Leishmania donovani; test: Antileishmanial activity against Leishmania donovani MHOM/IN/1983/AG83 promastigotes assessed as induction of vacuolization at 2 ug/ml after 2 hrs by transmission electron microscopy; format: functional, organism-based; in short: as §4
[30] = test system: Escherichia coli; test: Antibacterial activity against Escherichia coli ATCC 25938 at 5 ug/ml after 24 hrs by agar dilution method; format: functional, organism-based; in short: as §1
[31] = test system: Bacillus licheniformis; test: Antibacterial activity against […] Bacillus licheniformis NCTC 10341 at 25 ug/ml after 24 hrs by agar dilution method; format: functional, organism-based; in short: as §1
[32] = test system: Shigella dysenteriae; test: Antibacterial activity against Shigella dysenteriae 7 NCTC 519/66 after 24 hrs by agar dilution method; format: functional; conditions: 7 NCTC 519/66, 24 h
[33] = test system: Mus musculus; test: Toxicity in BALB/c mouse assessed as effect on blood urea levels at 12.5 mg/kg, ip administered two times per week for 4 weeks; format: organism-based; set-up: dose 12.5 mg/kg, route intraperitoneal; conditions: in vivo, 672 h; in short: as §2

With Clc1ccc(OCOc2ccc(Cl)c3cccnc23)c2ncccc12 the Activity [1] was “Active”, the MIC [2] was 10 µg/mL (≈ 26.9 µM) and the Activity [3] was “Non-toxic”. For the same compound, the Activity [4] was “Active”, the inhibition at 10 µg/mL [5] was 100% and the Activity [6] was “inactive”. The MIC [7] was 25 µg/mL (≈ 67.3 µM), the inhibition at 50 µg/mL [8] was 100% and the inhibition at 5 µg/mL [9] was 100%. The Activity [10] was 98.49%, the Activity [11] was “inactive” and the inhibition at 50 µg/mL [12] was 100%. For the same compound, the Activity [13] was “Non-toxic”, the Activity [14] was “inactive” and the Activity [15] was “inactive”. The inhibition at 50 µg/mL [16] was 100%, the Activity [17] was 75% and the Activity [18] was “Active”. The inhibition at 50 µg/mL [19] was 100%, the Activity [20] was “Active” and the MIC [21] was 50 µg/mL (≈ 135 µM). The Activity [22] was 175 mg, the MIC [23] was 50 µg/mL (≈ 135 µM) and the Activity [24] was “Active”. The Activity [25] was “Active”, the Activity [26] was “inactive” and the inhibition at 25 µg/mL [27] was 100%. For the same compound, the Activity [28] was 95%, the Activity [29] was “Active” and the Activity [30] was “inactive”. The Activity [31] was “inactive”, the MIC [32] was 10 µg/mL (≈ 26.9 µM) and the Activity [33] was “Non-toxic”.
